Screening results from PubChem BioAssay.
Ecoli rRNA inh: inhibitors of bacterial rRNA selective over humanized ribosomes | E. coli WT GFP vs humanized-ribosome RFP mutants, fluorescence, 24 h; active compounds read low; DMSO median 0, no signal -100 | 350,000 compounds, 1.6% hits | AID 720706 | GFP signal change (wild-type ribosome), % (concentration not given with the values);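 active = significant combined selectivity score with lowered wild-type GFP, culture density cut under 30%, mutant RFP and density less affected; inactive = any of these conditions unmet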
Cneo AK release: Cryptococcus neoformans lysis via adenylate kinase release. C. neoformans lysis, adenylate kinase release luminescence, 4 h; normalised: neutral wells 0, clomiphene wells 100. lysis activity, % at 15 µM. 360,000 compounds, 0.2% hits. AID 651654;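 active = mean lysis activity across replicates of at least 80%, whatever share of replicates individually reach that level; inactive = mean lysis activity below 80%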
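Assay system: C. neoformans cells. Amount: yeast cell density of 5 × 10^6 cells/mL. Technique: AK luminescence. Buffer or medium: YPD. Times: static 4 h at 37 °C with compound, 1 h detection. Dosing: single-point compound dose. Read-out: lysis from increased AK signal.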
E-selectin induc: induces E-selectin expression in human endothelial cells; P16581; HUVEC E-selectin immunofluorescence imaging; normalized: neutral wells 0, TNF-alpha wells 100; activation, % at 7.58 µM; 260,000 compounds, 0.37% hits;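 active = mean E-selectin-positive cell signal at least 10% of the positive control, reached in at least 60% of replicates, without over 20% cell loss; inconclusive = no rule given, readout overlaps actives, possibly toxicity-flagged; inactive = the rest, including those meeting only one limit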
Target sequence (P16581 whole entry, looked up): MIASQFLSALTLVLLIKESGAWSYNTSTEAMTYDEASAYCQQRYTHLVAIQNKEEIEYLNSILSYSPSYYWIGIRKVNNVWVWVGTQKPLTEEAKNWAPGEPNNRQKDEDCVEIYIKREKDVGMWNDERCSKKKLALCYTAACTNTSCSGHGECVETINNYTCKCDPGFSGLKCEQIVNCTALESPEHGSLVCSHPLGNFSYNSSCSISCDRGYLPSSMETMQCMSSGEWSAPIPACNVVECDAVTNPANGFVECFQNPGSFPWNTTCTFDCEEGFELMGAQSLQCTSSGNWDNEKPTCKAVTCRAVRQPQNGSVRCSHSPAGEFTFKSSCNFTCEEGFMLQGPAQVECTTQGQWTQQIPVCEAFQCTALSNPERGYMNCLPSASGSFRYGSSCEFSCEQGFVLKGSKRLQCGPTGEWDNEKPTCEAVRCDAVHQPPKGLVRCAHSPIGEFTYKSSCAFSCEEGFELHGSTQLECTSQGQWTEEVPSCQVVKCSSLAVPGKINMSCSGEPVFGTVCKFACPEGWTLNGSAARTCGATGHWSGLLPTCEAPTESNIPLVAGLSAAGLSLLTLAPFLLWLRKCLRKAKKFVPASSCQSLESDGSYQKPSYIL
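Material: HUVEC primary endothelial cells; Amount: 3,000 cells per well; Dosing: single concentration; Medium: EGM-2 growth medium on 0.1% gelatin-coated wells; Read-out basis: percent E-selectin-positive cells; Signal: immunofluorescence imaging; Control set: TNF-alpha, DMSO.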
DENV2 CPE rescue: inhibitors of DENV2 cytopathic effect. 350,000 compounds, 1.7% hits. DENV2-infected cells, cytopathic effect rescue, plate reader. AID 651640. CPE inhibition, % at 9.99 µM; in the data active = CPE inhibition above about 20%, passing the limit was not always enough; inconclusive = no clear call, values can overlap the other calls; tested in BHK-21 cells;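 note: 0% = median of neutral control wells and 100% = median of positive control wells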
miR122 inh: miR-122 inhibition in Huh7 cells; Huh7 miR-122 Renilla luciferase sensor, 48 h; neutral wells = 0, positive control = 100; 340,000 compounds, 0.3% hits; AID 602342; activation (reporter increase), % at 12.5 µM;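 active = mean replicate activation score at least 90 and every replicate individually at or above 90; inconclusive = only one of the two criteria met; inactive = neither criterion met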;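 note: higher luciferase means less miR-122 activity so hits act as miR-122 inhibitors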
* marks the source's active call; other numbers are inactive results; ? = inconclusive; nt = no result given; [ ] = another dose, or the depositor's remark. In the library only some 3.1% were active in any assay of this set; here they are far more common.

SMILES	Ecoli rRNA inh	Cneo AK release	E-selectin induc	DENV2 CPE rescue	miR122 inh
COC(=O)c1cc(NC(=O)CSc2nnc(N)s2)ccc1Cl	-22*	2	-6	-4	11
CO[C@H]1CN(C)C(=O)c2cc(NC(=O)c3cccc(Oc4ccccc4)c3)ccc2OC[C@@H](C)NC[C@@H]1C	-5	nt	0	nt	-19[16.7 µM]
COCCNC(=O)C1CCC(CNS(=O)(=O)c2ccccc2)CC1 (stereo not drawn)	8	-2	0	-7	-1
Cc1ccc(S(=O)(=O)Nc2ccc3c(c2)CC(=O)N([C@H](C)CO)C[C@@H](C)[C@@H](CN(C)Cc2ccc(Oc4ccccc4)cc2)O3)cc1	4	-8	0	38*	-11[16.7 µM]
COc1ccc(N(C(=O)Nc2ccc(Cl)cc2)C2=NCCC2)cc1	-36*	0	nt	-2	-1
O=C(Nc1nc2ccccc2s1)Nc1ccc(F)cc1F	20	-1	nt	-6	nt
CCOC(=O)[C@]12CCCC=C1N(Cc1ccccc1)C(=O)[C@H](CC(=O)NCCc1ccccc1OC)C2	-21*	nt	0	-1	nt
O=C(NCc1ccc2c(c1)OCO2)C(=O)NCC1OCCCN1S(=O)(=O)c1ccccc1 (stereo not drawn)	nt	0	nt	41*	-7
CCC1=Nc2cc(C(=O)NCc3ccco3)ccc2Sc2ccc(C)cc21	-8	-1	nt	?	119*
CN(C)C(=O)[C@]1(Cc2ccccc2CN=[N+]=[N-])N=C(c2ccc(OCCCO)cc2)O[C@@H]1c1ccccc1	nt	-5	nt	3	nt
COc1ccc(S(=O)(=O)N(C)C[C@@H]2Oc3ccc(NC(=O)CCCN(C)C)cc3C(=O)N([C@@H](C)CO)C[C@@H]2C)cc1	1	0	57*	4	0[16.7 µM]
C[C@@H]1CN([C@@H](C)CO)C(=O)CCCn2nncc2CO[C@H]1CN(C)Cc1ccccc1O	0	nt	0	-12	nt
O=C(CCN1CCCCC1)N[C@H]1CC[C@@H](CCNS(=O)(=O)c2ccc(F)cc2)O[C@H]1CO	6	3	1	25*	nt
Cc1ccccc1NS(=O)(=O)c1nnc(NC(=O)c2ccccc2F)s1	-15	5	0	?	-2
C[C@H](CO)N1C[C@H](C)[C@H](CN(C)S(=O)(=O)c2cccs2)OCCCC[C@H](C)Oc2ccc(NS(=O)(=O)c3ccc(F)cc3)cc2C1=O	-2	0	nt	31*	-2[16.7 µM]
COc1ccc(CCN2CC(O)=C(c3nc(C)cs3)C2=N)cc1OC	nt	0	nt	nt	130*
O=C1Nc2ccc([N+](=O)[O-])cc2OC1CCN1CCN(Cc2ccccc2)CC1 (stereo not drawn)	1	nt	nt	-1	nt
O=[N+]([O-])c1ccc(CC(Cl)c2ccccn2)cc1 (stereo not drawn)	-24*	2	0	-15	nt
O=C(O)C[C@@H]1C=C[C@@H](NC(=O)c2ccncc2)[C@H](CO)O1	-2	-2	0	3	6[16.7 µM]
O=C(Cc1ccccc1Cl)Nc1cccc(S(=O)(=O)N2CCOCC2)c1	7	nt	-3	-4	nt
C[C@@H]1CCCCO[C@@H](CN(C)C(=O)Nc2ccc(F)cc2)[C@@H](C)CN([C@H](C)CO)C(=O)c2cc(NS(=O)(=O)c3ccccc3)ccc2O1	6	-5	0	31*	0[16.7 µM]
C[C@H]1Cn2cnc(C(=O)Nc3ccc(CNC(=O)OC(C)(C)C)cc3)c2C(=O)N1	16	-1	0	5	-5
O=C(NCCN1C(=O)C2C3C=CC(C3)C2C1=O)Nc1ccc(Br)cc1 (stereo not drawn)	5	-2	1	5	0
CC(=O)NS(=O)(=O)c1ccc(NS(=O)(=O)c2ccc3ccccc3c2)cc1	3	-1	0	7	-8
O/N=C\c1ccccc1Oc1ccc(F)cc1	-25*	nt	nt	-15	nt
CNC[C@H]1Oc2c(NS(C)(=O)=O)cccc2C(=O)N(C)C[C@H]1C	0	nt	nt	nt	nt
